Converted amounts (≈) assume the structure as drawn.
How the values were obtained:
Influenza B virus [1] = experiment: Antiviral activity against Influenza B virus jifang/13/97 infected in MDCK cells assessed as inhibition of plaque formation after 3 to 4 days by crystal violet staining-based assay; type: functional, organism-based; details: jifang/13/97, MDCK
Method in brief: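 Plaque reduction: MDCK monolayers in 12-well plates were PBS-washed and infected with influenza B in trypsin-free maintenance medium for 2 h at 37 °C, 5% CO2. Inoculum was removed and the cells washed three times. A 1.5% agarose/MEM overlay with trypsin (2 μg/ml) and drug was added. After 3-4 days, crystal violet (0.5%) plaque counts against no-drug wells gave IC50 by Reed & Muench. Ribavirin was the control.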

[2] = Selectivity index, ratio of TC50 for MDCK cells to IC50 for Influenza B virus jifang/13/97; type: toxicity, cell-based; details: dog, read-out: Selectivity Index
Method in brief: (§1)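 Selectivity index = TC50 (MDCK, 48 h visual cytotoxicity) / IC50 from the 40 h CPE-inhibition assay for the given strain.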

Influenza B virus [3] = experiment: Antiviral activity against Influenza B virus jifang/13/97 infected in MDCK cells assessed as inhibition of virus-induced cytopathicity after 40 hrs; type: functional, organism-based; details: jifang/13/97, MDCK
Method in brief: (§2)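 CPE reduction in MDCK cells: cells grown 24 h at 37 °C, 5% CO2, then infected and held 2 h at 37 °C before the inoculum was removed. Threefold serial drug dilutions (8 levels from 20 mg/mL DMSO stocks) were added and incubated 40 h at 37 °C. CPE inhibition was scored against cell and virus controls to give IC50. Ribavirin and oseltamivir were the controls.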

[4] = Selectivity index, ratio of TC50 for MDCK cells to IC50 for Influenza A virus A/hanfang/359/95(H3N2); type: toxicity, cell-based; details: dog, read-out: Selectivity Index; method in brief: as §1
Influenza A virus [5] = experiment: Antiviral activity against Influenza A virus A/hanfang/359/95(H3N2) infected in MDCK cells assessed as inhibition of virus-induced cytopathicity after 40 hrs; type: functional, organism-based; method in brief: as §2
[6] = Selectivity index, ratio of TC50 for MDCK cells to IC50 for Influenza A virus (A/Tianjinjinnan/15/2009/H1N1); type: toxicity, cell-based; details: dog, read-out: Selectivity Index; method in brief: as §1
[7] = Selectivity index, ratio of TC50 for MDCK cells to IC50 for Influenza A virus (A/FM/1/1947(H1N1)); type: toxicity, cell-based; details: dog, read-out: Selectivity Index; method in brief: as §1
Influenza A virus [8] = experiment: Antiviral activity against Influenza A virus (A/FM/1/1947(H1N1)) infected in MDCK cells assessed as inhibition of virus-induced cytopathicity after 40 hrs; type: functional, organism-based; details: A/Fort Monmouth/1/1947(H1N1); method in brief: as §2

Compound `NC(=O)c1ncn([C@@H]2O[C@H](CO)[C@@H](O)[C@H]2O)n1` [RIBAVIRIN] has an IC50 (Influenza B virus [1]) of 3.27 mg/L (≈ 13.4 µM), a selectivity ratio [2] of 206 and an IC50 (Influenza B virus [3]) of 7.84 mg/L (≈ 32.1 µM). For the same compound, the selectivity ratio [4] was 213, the IC50 (Influenza A virus [5]) was 5.59 mg/L (≈ 22.9 µM) and the selectivity ratio [6] was 185. It also gave a selectivity ratio [7] of 820 and an IC50 (Influenza A virus [8]) of 1.92 mg/L (≈ 7.86 µM).
